We go through 2 compounds from ChEMBL document CHEMBL1154352, “Toll-like receptor 7 selective synthetic oligoribonucleotide agonists: synthesis and structure-activity relationship studies” (J Med Chem, 2009).

The test system of test [1] is PBMC. Briefly: Immunomodulatory activity in human PBMC assessed as induction of IL12 at 100 ug/ml after 24 hrs. It is filed as functional, cell-based. Summed up:
(§1)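 Human PBMCs plated at 5 × 10^6 cells/mL; compounds dissolved in PBS added at various concentrations, 37 °C for 24 h. Supernatant cytokines/chemokines quantified with human Luminex multiplex kit.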

For test [2], the target named is T1, Toll-like receptor 9 (Mus musculus) (UniProt Q9EQU3).
T1 sequence (whole entry): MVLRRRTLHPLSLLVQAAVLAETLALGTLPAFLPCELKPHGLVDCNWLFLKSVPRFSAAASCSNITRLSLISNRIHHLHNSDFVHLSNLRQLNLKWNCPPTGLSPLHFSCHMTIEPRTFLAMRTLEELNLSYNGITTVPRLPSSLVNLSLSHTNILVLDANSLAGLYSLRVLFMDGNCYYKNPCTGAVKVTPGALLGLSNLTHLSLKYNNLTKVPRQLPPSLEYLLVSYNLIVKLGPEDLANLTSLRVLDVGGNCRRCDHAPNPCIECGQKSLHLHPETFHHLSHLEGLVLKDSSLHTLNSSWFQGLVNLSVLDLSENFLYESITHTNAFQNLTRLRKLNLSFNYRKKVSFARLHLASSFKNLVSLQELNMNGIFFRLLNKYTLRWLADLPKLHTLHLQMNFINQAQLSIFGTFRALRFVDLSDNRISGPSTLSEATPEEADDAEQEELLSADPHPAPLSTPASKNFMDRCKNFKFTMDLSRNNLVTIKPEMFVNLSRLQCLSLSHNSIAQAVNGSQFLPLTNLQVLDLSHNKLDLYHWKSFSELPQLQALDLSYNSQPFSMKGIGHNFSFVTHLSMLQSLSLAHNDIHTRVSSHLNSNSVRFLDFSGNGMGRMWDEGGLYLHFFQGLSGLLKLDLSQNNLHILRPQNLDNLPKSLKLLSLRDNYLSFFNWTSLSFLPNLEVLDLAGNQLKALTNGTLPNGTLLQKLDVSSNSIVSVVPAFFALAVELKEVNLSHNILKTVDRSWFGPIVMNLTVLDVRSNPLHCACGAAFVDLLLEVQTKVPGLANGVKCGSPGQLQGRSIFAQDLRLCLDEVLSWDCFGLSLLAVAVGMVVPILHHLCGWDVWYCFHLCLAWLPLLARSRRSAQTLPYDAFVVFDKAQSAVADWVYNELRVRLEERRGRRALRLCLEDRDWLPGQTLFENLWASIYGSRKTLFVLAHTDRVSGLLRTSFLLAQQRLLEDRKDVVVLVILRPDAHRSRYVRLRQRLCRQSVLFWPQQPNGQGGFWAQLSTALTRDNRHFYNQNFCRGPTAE
Briefly: Activation of mouse TLR9 expressed in HEK293 assessed as induction of NF-kappaB activity reporter gene assay. It is filed as cell-based.

Test [3] relates to PBMC. Briefly: Immunomodulatory activity in human PBMC assessed as induction of TNFalpha at 100 ug/ml after 24 hrs. It is filed as functional, cell-based. The method, boiled down: as §1
In test [4] the target is T2, Toll-like receptor 7 (Homo sapiens) (UniProt Q9NYK1).
T2 sequence (whole entry): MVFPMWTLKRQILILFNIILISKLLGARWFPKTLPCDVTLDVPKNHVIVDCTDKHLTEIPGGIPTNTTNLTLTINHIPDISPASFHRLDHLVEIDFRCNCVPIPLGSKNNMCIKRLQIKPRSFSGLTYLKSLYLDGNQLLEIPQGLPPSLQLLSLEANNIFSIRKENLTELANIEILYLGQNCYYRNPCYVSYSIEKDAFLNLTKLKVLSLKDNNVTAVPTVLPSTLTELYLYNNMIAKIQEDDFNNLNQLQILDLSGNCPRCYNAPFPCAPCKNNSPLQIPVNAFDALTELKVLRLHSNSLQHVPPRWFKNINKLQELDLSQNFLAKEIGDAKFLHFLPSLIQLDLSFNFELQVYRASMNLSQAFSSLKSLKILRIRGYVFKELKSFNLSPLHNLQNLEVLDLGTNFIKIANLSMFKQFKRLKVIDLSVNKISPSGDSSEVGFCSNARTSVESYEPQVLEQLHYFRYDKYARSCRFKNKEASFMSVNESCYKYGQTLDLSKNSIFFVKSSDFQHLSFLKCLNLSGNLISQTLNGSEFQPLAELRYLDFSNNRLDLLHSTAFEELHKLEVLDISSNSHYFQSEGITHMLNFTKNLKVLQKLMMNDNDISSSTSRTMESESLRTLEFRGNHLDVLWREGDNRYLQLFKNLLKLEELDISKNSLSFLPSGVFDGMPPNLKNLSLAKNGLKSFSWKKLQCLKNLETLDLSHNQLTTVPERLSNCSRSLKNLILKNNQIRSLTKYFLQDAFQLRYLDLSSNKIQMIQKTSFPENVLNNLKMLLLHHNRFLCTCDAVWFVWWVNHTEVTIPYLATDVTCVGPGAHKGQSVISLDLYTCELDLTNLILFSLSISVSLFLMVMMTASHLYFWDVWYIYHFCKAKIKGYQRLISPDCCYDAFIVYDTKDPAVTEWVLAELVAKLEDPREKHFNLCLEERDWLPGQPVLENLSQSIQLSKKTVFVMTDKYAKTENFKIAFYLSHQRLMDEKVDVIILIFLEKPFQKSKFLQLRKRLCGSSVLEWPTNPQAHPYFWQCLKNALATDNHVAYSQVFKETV
Briefly: Activation of human TLR7 expressed in HEK293XL assessed as fold induction of NF-kappaB activity at 50 ug/ml after 18 hrs by reporter gene assay relative to control. Summed up:
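HEK293 cells stably expressing human TLR7 or TLR8, transiently transfected with SEAP reporter plasmid; medium replaced, SIMRA compounds added, 18 h incubation. Supernatant SEAP measured by QuantiBlue; expressed as fold increase in NF-κB activity over PBS control. Tabulated data at 50 μg/mL, representative of three independent experiments.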
(In general: A reporter such as luciferase makes a cellular process visible.)

The test system of test [5] is Splenocyte. Briefly: Immunomodulatory activity in C57BL/6 mouse splenocytes bearing TLR7 receptor assessed as IL12 release at 100 ug/ml after 24 hrs by ELISA. It is filed as functional, cell-based. The method, boiled down:
(§2)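 C57BL/6 splenocytes in RPMI 1640 with 10% FBS, penicillin/streptomycin, 2 mM L-glutamine, plated at 5 × 10^6 cells/mL; compounds in PBS added, 37 °C for 24 h. Supernatant IL-12 and IL-6 by ELISA; representative of three independent experiments.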
Background: ELISA stands for enzyme-linked immunosorbent assay.

In test [6] the test system is Splenocyte. The experiment in a line: Immunomodulatory activity in C57BL/6 mouse splenocytes bearing TLR7 receptor assessed as IL6 release at 100 ug/ml after 24 hrs by ELISA. It is filed as functional, cell-based. The method, boiled down:
as §2

Calls of active or inactive are those of the source. No cut-off for these calls is given here.

For `Nc1ccn([C@@H]2O[C@H](COP(=O)(S)O[C@H]3[C@@H](O)[C@H](n4cnc5c(=O)[nH]c(N)nc54)O[C@@H]3COP(=O)(S)O[C@H]3[C@@H](O)[C@H](n4ccc(=O)[nH]c4=O)O[C@@H]3COP(=O)(S)OCCCO)[C@@H](OP(=O)(S)OC[C@H]3O[C@@H](n4ccc(=O)[nH]c4=O)[C@H](O)[C@@H]3OP(=O)(S)OC[C@H]3O[C@@H](n4cnc5c(=O)[nH]c(N)nc54)[C@H](O)[C@@H]3OP(=O)(S)OC[C@H]3O[C@@H](n4ccc(N)nc4=O)[C@H](O)[C@@H]3OP(=O)(S)OC[C@H]3O[C@@H](n4ccc(=O)[nH]c4=O)[C@H](O)[C@@H]3OP(=O)(S)OC[C@H]3O[C@@H](n4ccc(=O)[nH]c4=O)[C@H](O)[C@@H]3OP(=O)(S)OC[C@H]3O[C@@H](n4cnc5c(=O)[nH]c(N)nc54)[C@H](O)[C@@H]3OP(=O)(S)OC[C@H]3O[C@@H](n4ccc(=O)[nH]c4=O)[C@H](O)[C@@H]3OP(=O)(S)OC[C@H]3O[C@@H](n4cnc5c(=O)[nH]c(N)nc54)[C@H](O)[C@@H]3OP(=O)(S)OCC(O)COP(=O)(S)O[C@H]3[C@@H](O)[C@H](n4cnc5c(=O)[nH]c(N)nc54)O[C@@H]3COP(=O)(S)O[C@H]3[C@@H](O)[C@H](n4ccc(=O)[nH]c4=O)O[C@@H]3COP(=O)(S)O[C@H]3[C@@H](O)[C@H](n4cnc5c(=O)[nH]c(N)nc54)O[C@@H]3COP(=O)(S)O[C@H]3[C@@H](O)[C@H](n4ccc(=O)[nH]c4=O)O[C@@H]3COP(=O)(S)O[C@H]3[C@@H](O)[C@H](n4ccc(=O)[nH]c4=O)O[C@@H]3COP(=O)(S)O[C@H]3[C@@H](O)[C@H](n4ccc(N)nc4=O)O[C@@H]3COP(=O)(S)O[C@H]3[C@@H](O)[C@H](n4cnc5c(=O)[nH]c(N)nc54)O[C@@H]3COP(=O)(S)O[C@H]3[C@@H](O)[C@H](n4ccc(=O)[nH]c4=O)O[C@@H]3COP(=O)(S)O[C@H]3[C@@H](O)[C@H](n4ccc(N)nc4=O)O[C@@H]3COP(=O)(S)O[C@H]3[C@@H](O)[C@H](n4cnc5c(=O)[nH]c(N)nc54)O[C@@H]3COP(=O)(S)O[C@H]3[C@@H](O)[C@H](n4ccc(=O)[nH]c4=O)O[C@@H]3COP(=O)(S)OCCCO)[C@H]2O)c(=O)n1` (stereo partly drawn), the Activity in the test with PBMC [1] amounted to 715 pg/mL; in the test on PBMC [3], 260 pg/mL. Also, the result in test [2] was inactive. For the same compound, the fold change (FC) in test [4] turned out to be 0.5.

As for `Nc1ccn([C@@H]2O[C@H](COP(=O)(S)O[C@H]3[C@@H](O)[C@H](n4cnc5c(N)ncnc54)O[C@@H]3COP(=O)(S)O[C@H]3[C@@H](O)[C@H](n4ccc5c(=O)[nH]c(N)nc54)O[C@@H]3COP(=O)(S)O[C@H]3[C@@H](O)[C@H](n4ccc(=O)[nH]c4=O)O[C@@H]3CO)[C@@H](OP(=O)(S)OC[C@H]3O[C@@H](n4ccc5c(=O)[nH]c(N)nc54)[C@H](O)[C@@H]3OP(=O)(S)OC[C@H]3O[C@@H](n4cnc5c(N)ncnc54)[C@H](O)[C@@H]3OC[C@H]3O[C@@H](n4ccc(=O)[nH]c4=O)[C@H](O)[C@@H]3OP(=O)(S)ON[C@H]3O[C@@H](n4ccc5c(=O)[nH]c(N)nc54)[C@H](O)[C@@H]3OP(=O)(S)OC[C@H]3O[C@@H](n4cnc5c(N)ncnc54)[C@H](O)[C@@H]3OP(=O)(S)OC[C@H]3O[C@@H](n4ccc(=O)[nH]c4=O)[C@H](O)[C@@H]3OP(=O)(S)OC[C@H]3O[C@@H](n4ccc(=O)[nH]c4=O)[C@H](O)[C@@H]3OP(=O)(S)OCC(O)COP(=O)(S)O[C@H]3[C@@H](O)[C@H](n4ccc(=O)[nH]c4=O)O[C@@H]3COP(=O)(S)O[C@H]3[C@@H](O)[C@H](n4ccc(=O)[nH]c4=O)O[C@@H]3COP(=O)(S)O[C@H]3[C@@H](O)[C@H](n4cnc5c(N)ncnc54)O[C@@H]3COP(=O)(S)O[C@H]3[C@@H](O)[C@H](n4ccc5c(=O)[nH]c(N)nc54)O[C@@H]3NOP(=O)(S)O[C@H]3[C@@H](O)[C@H](n4ccc(=O)[nH]c4=O)O[C@@H]3CO[C@H]3[C@@H](O)[C@H](n4cnc5c(N)ncnc54)O[C@@H]3COP(=O)(S)O[C@H]3[C@@H](O)[C@H](n4ccc5c(=O)[nH]c(N)nc54)O[C@@H]3COP(=O)(S)O[C@H]3[C@@H](O)[C@H](n4ccc(N)nc4=O)O[C@@H]3COP(=O)(S)O[C@H]3[C@@H](O)[C@H](n4cnc5c(N)ncnc54)O[C@@H]3COP(=O)(S)O[C@H]3[C@@H](O)[C@H](n4ccc5c(=O)[nH]c(N)nc54)O[C@@H]3COP(=O)(S)O[C@H]3[C@@H](O)[C@H](n4ccc(=O)[nH]c4=O)O[C@@H]3CO)[C@H]2O)c(=O)n1` (stereo partly drawn), the result with Splenocyte [5] and with Splenocyte [6] was Active. Moreover, in test [2], the result was inactive. The fold change (FC) in test [4] worked out at 18.4.
